From PubChem BioAssay
A selection: hits, their analogues and other compounds. The true share with any hit is near 4.6%.
RAM network inh: blocks the yeast RAM network; S. cerevisiae dse1pr::URA3 reporter, 5-FOA growth OD615, 2 d; analog-sensitive cbk1-as2 kinase mutant strain; 190,000 tested, 1.8% active; inhibition, % at 50 µM; AID 868;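 active = inhibition above a set limit, 3 SD over mean compound inhibition, cut at about 8.4% in these data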;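 also: 0% = DMSO-only wells with no growth and 100% = 10 µM 1-NA-PP1 full growth; inhibition rescues growth on 5-FOA so higher OD means more RAM inhibition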
WT yeast gro inh: growth inhibition of WT yeast, mitochondrial fusion screen | mitochondrial fusion phenotypic screen, WT strain | inhibition, % at 10 µM | 190,000 tested, 2.1% active; in the data active = inhibition above about 58%; tested in S. cerevisiae
NCF1 inh: p47phox (human) inhibition; p47phox/p22phox peptide binding, fluorescence polarization, 2 h; inhibition, % at 24.7 µM; 220,000 tested, 0.53% active;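 active = inhibition above about 30%, limit read from the data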;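 also: 0% = p47phox with labelled peptide and 100% = labelled peptide alone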
Hck Nef HTS: human Hck-Nef kinase inhibition; P08631; Recombinant Hck-YEEI plus Nef, Z-Lyte FRET kinase assay; inhibition, % at 20 µM; 220,000 tested, 0.68% active; AID 463187;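 active = Hck-Nef kinase inhibition above about 50%, limit read from the data; inactive = inhibition below that limit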;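 also: 0% = DMSO with Hck plus Nef and 100% = Hck alone without Nef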
Target sequence (P08631 whole entry, looked up): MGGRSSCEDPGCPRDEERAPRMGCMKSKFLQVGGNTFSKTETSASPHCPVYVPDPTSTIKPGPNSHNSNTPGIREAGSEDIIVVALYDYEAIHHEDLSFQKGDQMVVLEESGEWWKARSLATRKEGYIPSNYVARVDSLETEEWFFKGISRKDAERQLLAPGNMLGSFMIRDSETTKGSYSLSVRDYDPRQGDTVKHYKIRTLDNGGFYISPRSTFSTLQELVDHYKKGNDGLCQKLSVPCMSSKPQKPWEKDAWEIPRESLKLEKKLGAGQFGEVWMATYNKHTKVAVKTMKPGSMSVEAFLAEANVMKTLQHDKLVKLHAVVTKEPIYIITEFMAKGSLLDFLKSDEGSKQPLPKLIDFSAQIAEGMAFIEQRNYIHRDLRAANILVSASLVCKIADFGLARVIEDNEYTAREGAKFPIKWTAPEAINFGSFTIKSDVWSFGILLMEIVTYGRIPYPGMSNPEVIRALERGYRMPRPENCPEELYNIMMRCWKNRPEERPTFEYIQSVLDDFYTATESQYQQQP
Arbovirus anti: antivirals against arbovirus infection | arbovirus infection cell-based antiviral screen | inhibition, % at 10 µM | 200,000 tested, 0.37% active; in the data active = inhibition above about 30%
Biofilm kill mix: mixtures killing C. albicans biofilm; C. albicans biofilm persisters + clotrimazole, fluorescence viability; primary screen in compound mixtures of four per well; inhibition, % at 7.6 µM; 120,000 tested, 0.02% active; AID 1242;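 active = inhibition above 30.3% in the primary screen of four-compound pools, then above 30% when the compound was retested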;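 also: compounds exposed to preformed 24 h biofilms for 48 h; 0% = untreated biofilm control and 100% = clotrimazole plus chlorhexidine kill blank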
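Incubation: 24 h biofilm formation, then 48 h compound exposure, 37 °C | Material: C. albicans biofilms | Buffer or medium: RPMI/MOPS medium, pH 7.0 | Measured by: 2-h Alamar Blue fluorescence, 535/590 nm excitation/emission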
* marks the source's active call; other numbers are inactive results; . = not tested or not shown.

SMILES	RAM network inh	WT yeast gro inh	NCF1 inh	Hck Nef HTS	Arbovirus anti	Biofilm kill mix
CCOC(=O)c1c(NC(=O)COC(=O)c2nc(Cl)ccc2Cl)sc2c1CCC2	8	-16	-16	5	-3	0
COc1ccc(C)c2sc(NNC(=O)COc3ccccc3)nc12	5	-4	-15	-2	-5	6
CCn1c(=O)cc(C(F)(F)F)[nH]c1=S	2	-10	8	8	5	18
C=CCOc1c(CCC)cc(CCC)cc1C(N)=O	.	.	-15	15	.	13
CCc1ccc(NC(=S)NC2CC3CCCC(C2)N3Cc2cccs2)cc1 (centres undefined)	1	-1	-11	-1	-15	.
Cc1sc(NC(=O)CSc2nnnn2C2CCCCC2)c(C#N)c1C	3	75*	-48	1	-1	.
N#Cc1c(C(F)(F)F)cc(-c2ccccc2)[nH]c1=O	2	4	-9	13	22	.
CN(Cc1cn(C)c2ccccc12)C(=S)Nc1cc(F)cc(F)c1	2	22	-14	7	17	7
O=C(NNS(=O)(=O)c1ccc2ccccc2c1)c1cccnc1	1	-4	-11	3	-3	4
CC(C)CCOc1ccc(/C=C2\CCn3c2nc2cc(C(=O)O)ccc2c3=O)cc1	4	-11	-7	1	38*	0
Cc1ccc(OC(F)F)c(NC(=O)Nc2cccc(C(F)(F)F)c2)c1	3	49	-13	1	-46	.
CCOC(=O)c1c(CN2CCN(Cc3ccccc3)CC2)n(C)c2cc(Br)c(OC)cc12	0	95*	-16	2	-4	.
COc1ccc(Br)cc1C(=O)Nc1ccc(C(=O)O)cc1	1	-9	1	-3	-1	11
CN1CCN(c2ccc(Cl)cc2NC(=O)/C=C/c2ccc(F)cc2)CC1	3	83*	-12	-9	-31	2
COc1cc(NC(=O)COC(=O)/C=C/c2ccc(OC)c(OC)c2)cc(OC)c1	3	3	1	0	3	8
O=C(CN(c1ccccc1)S(=O)(=O)c1ccccc1)NCCSCc1ccco1	1	-19	-12	2	-1	.
CN(c1ccc(OCC(=O)NCc2cccnc2)cc1)S(=O)(=O)c1ccc(Cl)cc1	1	1	-1	0	7	22
CC(=O)Nc1ccc(NC2=Nc3ccccc3N3C2=Nc2c(c(C)nn2-c2ccccc2)C3c2ccccc2)cc1 (centres undefined)	9.4*	-1	-11	0	-16	.
Cc1ccc(C(C)C)c(OCCNC(=S)Nc2cccc3ccccc23)c1	6	72*	-3	-1	-17	.
COc1cccc(C2C=C(c3ccc(Br)s3)Nc3ncnn32)c1OC (centres undefined)	1	21	-16	-6	1	.
COc1ccc(/C=C/C(=O)OCC(=O)NCCC2=CCCCC2)cc1	2	25	-11	22	7	-7
CC(C)c1ccc(S(=O)(=O)c2ccc(NN)cc2)cc1	2	69*	4	7	-4	14
CCN1CCCc2cc(CN(CCN3CCOCC3)C(=S)Nc3ccccc3OC)ccc21	-1	15	-7	-62	5	0
Cc1ccc(Oc2nc(CN3CCOCC3)nc3sc4c(c23)CCC(C)C4)cc1 (centres undefined)	-1	63*	0	4	-38	8
COc1ccccc1CNC(=O)CSCc1cnn(-c2ccccc2)c1-n1cccc1	6	51	-7	-16	-6	.
SMILES	RAM network inh	WT yeast gro inh	NCF1 inh	Hck Nef HTS	Arbovirus anti	Biofilm kill mix
CC(=O)Nc1cccc(-c2cn3ccccc3n2)c1	0	-3	4	-7	1	18
O=C(COC(=O)Cc1c(Cl)cccc1Cl)NCC1CCCO1 (centres undefined)	0	12	4	12	5	14
N#Cc1ccc(N2CCOCC2)nc1	.	.	0	6	.	22
O=c1oc2c(CN3CCOCC3)c(O)ccc2c2c1CCC2	0	0	-6	85*	4	.
Cc1ccccc1NC(=O)c1cc2c(C)nc3ccccc3c2o1	1	14	14	6	16	8
COc1ccc2nc(NC(=O)c3cccc(OCc4c(C)noc4C)c3)sc2c1	3	73*	-4	4	-16	.
CCOC(=O)C(NCCc1ccccc1F)(NC(=O)CC)C(F)(F)F (centres undefined)	3	3	-10	1	7	16
O=C(C1=C[C@H](C2CCCCC2)C[C@H](OCc2ccc(CO)cc2)O1)N1CCN(Cc2ccc3c(c2)OCO3)CC1	0	70*	.	0	-18	19
S=C(Nc1ccccc1Cl)N(Cc1ccccc1)Cc1ccccn1	1	64*	1	-1	5	8
CCN(CC)C(=O)Cn1cnc2sc(C(=O)N3CCN(c4ccc(F)cc4)CC3)c(C)c2c1=O	0	-5	3	-20	1	13
CCSC1=NSC2=NC(=O)/C(=C\c3coc4ccccc4c3=O)C(=N)N12	4	-13	-112	16	31*	14
Cc1ccn2c(NC3CCCC3)c(-c3ccccn3)nc2c1	0	76*	10	15	-24	27
C=CCN(C(=O)CNC(=O)c1cccs1)C(C(=O)NC1CCCCC1)c1cccnc1 (centres undefined)	0	-14	47*	20	7	18
Cn1cc(/C=C2\SC(=O)NC2=S)c2ccccc21	10*	2	-8	-12	-9	17
CNc1oc(C)nc1S(=O)(=O)c1ccc(C)cc1	1	68*	-11	2	7	.
Fc1ccc(Sc2ccccc2CNC2=NCCN2)cc1	1	79*	-5	3	9	-2
Cc1cc(NC(=O)CSc2nnc(C3COc4ccccc4O3)n2N)no1 (centres undefined)	.	.	44*	5	.	8
Cc1ccc(S(=O)(=O)CC(=O)Nc2nc(-c3ccccc3)cs2)cc1	2	61*	1	0	15	.
COCCN(C(=S)Nc1cccc(C)c1)C(C)c1cccnc1 (centres undefined)	0	8	.	19	6	11
Cc1ccc(-c2cc(C(F)(F)F)c(C#N)c(=O)[nH]2)cc1	5	1	-1	10	54*	5
COc1ccc(Oc2nc(SC)nc3ccccc23)cc1	11*	0	-5	2	0	.
S=C(NCCc1ccccc1)Nc1ccc(Nc2ccccc2)cc1	2	82*	-7	-5	-17	18
